The values that follow come from PMC7941041 (Biochemistry and Biophysics Reports, 2021).

Square brackets hold non-standard residues; d marks the D form. pS = N[C@@H](COP(=O)(O)O)C(=O)O

One may read the Kd as the equilibrium constant for the complex coming apart. High values mean a looser complex, low ones a tighter complex.

Assay [1] has as its target T1, hArc-CT (residues 206–396, containing both lobes) (Homo sapiens, UniProt Q7LC44).
T1 sequence (Q7LC44 206-396): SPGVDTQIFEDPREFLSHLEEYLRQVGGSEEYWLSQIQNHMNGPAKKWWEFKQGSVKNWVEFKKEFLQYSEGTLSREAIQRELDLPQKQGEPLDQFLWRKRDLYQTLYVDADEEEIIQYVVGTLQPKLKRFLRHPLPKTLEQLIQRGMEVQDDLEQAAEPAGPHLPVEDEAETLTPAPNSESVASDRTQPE
The experiment in a line: ITC analysis of peptide binding to hArc-CT. The settings on record: 20 mM Tris-HCl pH 7.4, 150 mM NaCl, +25 °C, one-site binding model. In outline: (§1)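 Human Arc constructs carried a cleavable His-MBP tag and were expressed in E. coli BL21 with IPTG induction at +30 °C. They were purified by Ni-NTA and size-exclusion chromatography, and TEV cleavage left an N-terminal GAMG. Peptides were N-acetylated and C-amidated. Peptide (2.5–5.0 mM) was titrated into the cell containing protein (0.25–0.5 mM).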
In general terms: Isothermal titration calorimetry measures the heat released or taken up as one component is titrated into another.

The target in assay [2] is T2, hArc-NL (residues 207–277) (Homo sapiens, UniProt Q7LC44).
T2 sequence (Q7LC44 207-277): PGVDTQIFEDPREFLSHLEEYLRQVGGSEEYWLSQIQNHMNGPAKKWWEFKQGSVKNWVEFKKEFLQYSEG
The experiment in a line: ITC analysis of peptide binding to hArc-NL. The settings on record: 20 mM Tris-HCl pH 7.4, 150 mM NaCl, +25 °C, one-site binding model. The method, boiled down:
as §1

Assay [3] concerns the target T3, human Arc N-lobe (hArc-NL, residues 207–277) (human, UniProt Q7LC44 207-277).
T3 sequence: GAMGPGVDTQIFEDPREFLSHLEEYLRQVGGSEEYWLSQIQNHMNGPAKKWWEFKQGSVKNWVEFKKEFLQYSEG
Description: ITC.

In assay [4] the target is T4, human Arc C-terminal domain (hArc-CT, residues 206–396, containing both lobes) (human, UniProt Q7LC44 206-396).
T4 sequence: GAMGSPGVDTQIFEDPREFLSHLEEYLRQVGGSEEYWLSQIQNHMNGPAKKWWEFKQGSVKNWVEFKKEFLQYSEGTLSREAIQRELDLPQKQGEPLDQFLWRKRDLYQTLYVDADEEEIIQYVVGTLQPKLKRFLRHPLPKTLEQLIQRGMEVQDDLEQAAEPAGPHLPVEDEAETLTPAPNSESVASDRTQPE
Description: ITC.

In the case of “Ac-RIPSYRYRYQRRSRSSSRSTE-NH2 [pStg(long)]”, in assay [1], the “-TΔS” value is reported as “+14.0 kcal/mol/°” and the ΔH is -20.2 ± 0.2 kcal/mol.

With Ac-TSPKFRSR-NH2 [GKAP-R4], in assay [2], the “-TΔS” value was “+6.6 kcal/mol/°” and the ΔH was -10.9 ± 0.4 kcal/mol. For the same molecule, in assay [1], the “-TΔS” value was “+2.5 kcal/mol/°” and the ΔH was -6.8 ± 0.1 kcal/mol.

Ac-MPGCFRMR-NH2 [GKAP-R5]: in assay [2], the “-TΔS” value is “+4.7 kcal/mol/°” and the ΔH was -8.2 ± 0.3 kcal/mol.

As for Ac-RIPSYRYR-NH2 [pStg(wt)], in assay [2], the “-TΔS” value is recorded as “+7.0 kcal/mol/°” and the ΔH is -13.1 ± 0.1 kcal/mol. In assay [1], the “-TΔS” value is on record as “+6.4 kcal/mol/°” and the ΔH was -12.0 ± 0.2 kcal/mol.

For “Ac-TSPKFRSRNESYMRAMST-NH2 [GKAP-R4(long)]”, in assay [2], the “-TΔS” value is listed as “+3.1 kcal/mol/°” and the ΔH is -7.2 ± 0.2 kcal/mol. Moreover, in assay [1], the “-TΔS” value is reported as “+2.2 kcal/mol/°” and the ΔH was -6.8 ± 0.2 kcal/mol.

B1: GKAP repeat 5 peptide (peptide)
peptide: Ac-MPGCFRMR-NH2
In assay [3], B1 displayed an equilibrium dissociation constant (Kd) of 2390 ± 314 µM and a dH of -8.2 ± 0.3 kcal/mol.

B2: GKAP repeat 4 peptide (peptide)
peptide: Ac-TSPKFRSR-NH2
For B2, the Kd in assay [4] turned out to be 763 ± 10 µM; in assay [3], 714 ± 19 µM. In addition, the values for the dH in assay [4] and in assay [3] were -6.8 ± 0.1 kcal/mol and -10.9 ± 0.4 kcal/mol, respectively.

B3: long stargazin peptide pStg(long) (peptide)
peptide: Ac-RIPSYRYRYQRRSRSSSRSTE-NH2
With B3, in assay [4], the Kd was determined as 26.4 ± 1.2 µM and the dH is -20.2 ± 0.2 kcal/mol.

B4: stargazin peptide pStg(wt) (peptide)
peptide: Ac-RIPSYRYR-NH2
In assay [4], B4 came in with a Kd of 80 ± 4 µM and a dH of -12 ± 0.2 kcal/mol. In addition, in assay [3], the affinity, expressed as Kd, was 33.6 ± 1.1 µM and the dH is -13.1 ± 0.1 kcal/mol.

B5: long GKAP repeat 4 peptide (peptide)
peptide: Ac-TSPKFRSRNESYMRAMST-NH2
With B5, the Kd in assay [4] stood at 391 ± 18 µM; in assay [3], 426 ± 12 µM. The dH in assay [4] was -6.8 ± 0.2 kcal/mol; in assay [3] it was -7.2 ± 0.2 kcal/mol.

B6: phosphorylated stargazin peptide pStg(phos) (peptide)
peptide: Ac-RIP[pS]YRYR-NH2
SMILES: CC[C@H](C)[C@H](NC(=O)[C@H](CCCNC(=N)N)NC(C)=O)C(=O)N1CCC[C@H]1C(=O)N[C@@H](COP(=O)(O)O)C(=O)N[C@@H](Cc1ccc(O)cc1)C(=O)N[C@@H](CCCNC(=N)N)C(=O)N[C@@H](Cc1ccc(O)cc1)C(=O)N[C@@H](CCCNC(=N)N)C(N)=O
B6 showed a dH in assay [3] of -66.5 ± 0.6 kcal/mol.
